Data published in ChEMBL document CHEMBL1129265, “Synthesis and characterization of pseudopeptide bradykinin B2 receptor antagonists containing the 1,3,8-triazaspiro[4.5]decan-4-one ring system” (J Med Chem, 1996).

How the values were obtained:
B2 bradykinin receptor = target: T1, B2 bradykinin receptor (Homo sapiens, UniProt P30411); assay: Affinity to human Bradykinin receptor B2 in CHO cell membranes determined by displacement of [3H]-NPC 17731
T1 sequence (P30411 whole entry): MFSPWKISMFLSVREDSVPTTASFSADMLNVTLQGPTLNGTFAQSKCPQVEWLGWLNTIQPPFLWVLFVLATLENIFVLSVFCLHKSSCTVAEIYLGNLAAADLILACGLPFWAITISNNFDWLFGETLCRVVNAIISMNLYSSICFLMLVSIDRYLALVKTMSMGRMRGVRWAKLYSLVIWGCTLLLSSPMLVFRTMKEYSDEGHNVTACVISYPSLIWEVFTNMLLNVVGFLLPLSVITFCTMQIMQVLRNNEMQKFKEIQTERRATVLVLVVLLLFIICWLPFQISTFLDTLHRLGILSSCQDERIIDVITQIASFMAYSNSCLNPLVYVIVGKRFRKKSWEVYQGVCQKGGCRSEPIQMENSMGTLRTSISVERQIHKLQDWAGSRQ
Outline: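 Membranes from CHO/K cells transfected with human B2 receptor, grown in Ham's F12 with 10% FBS and 500 ug/mL G418. Buffer: 25 mM TES, 1 mM 1,10-phenanthroline, pH 6.8, with bacitracin and 0.1% BSA. Competition versus [3H]NPC-17731, 15 pM final. 1 uM bradykinin defines nonspecific binding. 90 min at 25 °C, then filtration on PEI-soaked GF/B and scintillation counting. n=3.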

Oryctolagus cuniculus = organism: Oryctolagus cuniculus; assay: Pharmacological profile in bradykinin induced assay in rabbits ([…]); format: functional
Outline: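 Male New Zealand white rabbits, 1.5–2.0 kg, acepromazine premedicated, pentobarbital anesthetized. Carotid catheter records mean arterial pressure continuously. Three bolus bradykinin doses (1 ug/kg iv) set baseline. Antagonist in saline is then given iv at rising doses (0.03–1000 ug/kg), each followed after 5 min by a bradykinin bolus. Percent inhibition of hypotension per animal; ED50 by probit; n=4.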

Rattus norvegicus = organism: Rattus norvegicus; assay: Pharmacological profile in bradykinin induced assay in rats ([…] in rats); format: functional
Outline: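 Anesthetized Sprague–Dawley rats, carotid mean arterial pressure, jugular iv dosing, tracheotomy. After 30 min stabilization, three bradykinin injections (12 ug/kg iv, 5 min apart) set baseline hypotension. Test agent is given iv 10–15 min later, followed 5 min after by bradykinin challenge. Successive increasing doses give a cumulative dose–response; ED50 reported, n=4.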

CC(=O)CN1CN(CCc2ccccc2)C2(CCN(C)CC2)C1=O
Ki (B2 bradykinin receptor): 0.15 nM

CC(=O)CN1CN(c2ccccc2)C2(CCN(C)CC2)C1=O
ED50 (Oryctolagus cuniculus): 0.0221 mg/kg
ED50 (Rattus norvegicus): 0.4 mg/kg
Ki (B2 bradykinin receptor): 7.7 nM

CC(=O)CN1CN(c2ccc(C)cc2)C2(CCN(C)CC2)C1=O
Ki (B2 bradykinin receptor): 6.3 nM

CCCN1CN(CC(C)=O)C(=O)C12CCN(C)CC2
Ki (B2 bradykinin receptor): 27 nM

CC(=O)CN1CN(CC2CCCCC2)C2(CCN(C)CC2)C1=O
Ki (B2 bradykinin receptor): 6.8 nM

CC(=O)CN1CN(C2CCCCC2)C2(CCN(C)CC2)C1=O
ED50 (Oryctolagus cuniculus): 0.0086 mg/kg
ED50 (Rattus norvegicus): 0.6 mg/kg
Ki (B2 bradykinin receptor): 0.57 nM
